Active and inactive are the calls of the source. The rule behind the calls is not given here.
How the values were obtained:
[1] = tested on: HeLa; assay: Cytotoxicity against human HeLa cells assessed as growth inhibition after 72 hrs by MTT assay; format: functional, cell-based
[2] = tested on: HT-29; assay: Cytotoxicity against human HT-29 cells assessed as growth inhibition after 72 hrs by MTT assay; format: functional, cell-based; details: HT-29, 72 h
[3] = tested on: LoVo; assay: Cytotoxicity against human LoVo cells assessed as growth inhibition after 72 hrs by MTT assay; format: functional, cell-based
[4] = tested on: CCRF-CEM; assay: Cytotoxicity against human CEM cells assessed as growth inhibition after 72 hrs by MTT assay; format: functional, cell-based
[5] = tested on: Jurkat; assay: Cytotoxicity against human Jurkat cells assessed as growth inhibition after 72 hrs by MTT assay; format: functional, cell-based
[6] = Cytotoxicity against human SEM cells assessed as growth inhibition after 72 hrs by MTT assay; format: functional, cell-based
[7] = tested on: MCF7; assay: Cytotoxicity against human MCF7 cells assessed as growth inhibition after 72 hrs by MTT assay; format: functional, cell-based; details: MCF7, 72 h
[8] = tested on: PBMC; assay: Cytotoxicity against human resting PBMC assessed as growth inhibition after 72 hrs by MTT assay; format: cell-based
How it was run: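 Healthy-donor PBMC from Lymphoprep gradient, rested overnight in RPMI-1640/10% FBS; non-adherent cells at 5 × 10^5 cells/mL without PHA, treated 72 h with varying concentrations; viability by MTT; IC50 mean ± SEM, three separate experiments.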

[9] = tested on: PBMC; assay: Cytotoxicity against human PHA-stimulated PBMC assessed as growth inhibition after 72 hrs by MTT assay; format: functional, cell-based
[10] = Selectivity ratio of IC50 for human resting PBMC to IC50 for human Jurkat cells; format: ADME, cell-based; details: resting PBMC versus Jurkat cells, read-out: Ratio IC50
[11] = Selectivity ratio of IC50 for human resting PBMC to IC50 for human CEM cells; format: ADME, cell-based, CCRF-CEM; details: resting PBMC versus CEM cells, read-out: Ratio IC50
[12] = Cytotoxicity against human LoVo/DX cells assessed as growth inhibition after 72 hrs by MTT assay; format: functional, cell-based
[13] = Cytotoxicity against human CEM/VBL100 cells assessed as growth inhibition after 72 hrs by MTT assay; format: functional, cell-based; details: CEM/VBL100, 72 h
[14] = tested on: LoVo; assay: Resistance ratio of IC50 for human LoVo/DX cells to IC50 for human LoVo cells; format: functional
How it was run: (§1)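 Ratio of IC50 in resistant line to IC50 in parental line (CEMVbl-100/CEM; LoVoDoxo/LoVo), each IC50 from 72 h MTT dose–response curves, ≥3 independent experiments.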

[15] = tested on: CCRF-CEM; assay: Resistance ratio of IC50 for human CEM/VBL100 cells to IC50 for human CEM cells; format: functional; how it was run: as §1
[16] = target: Tubulin (Bos taurus) (UniProt Q6B856+Q862L2+Q862F3); assay: Inhibition of bovine brain tubulin polymerization at 20 uM by turbidimetry
How it was run: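 Purified bovine brain tubulin (10 μM) preincubated with compound in glutamate buffer at 30 °C, cooled to 0 °C, GTP added, then warmed to 30 °C in cuvettes; assembly followed turbidimetrically; concentrations up to 20 μM.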

[17] = tested on: HeLa; assay: Induction of apoptosis in human HeLa cells assessed as increase in Bid protein expression at 1 uM after 24 hrs by Western blotting analysis; format: functional, cell-based
[18] = tested on: HeLa; assay: Induction of apoptosis in human HeLa cells assessed as increase in Bax protein expression at 1 to 2.5 uM after 24 to 48 hrs by Western blotting analysis; format: functional, cell-based
[19] = tested on: HeLa; assay: Induction of apoptosis in human HeLa cells assessed as increase in Bak protein expression at 1 to 2.5 uM after 24 to 48 hrs by Western blotting analysis; format: functional, cell-based
[20] = target: Tubulin (Homo sapiens) (UniProt P68371+Q9H4B7+P0DPH7+P68366+Q13509+Q71U36+P04350+Q3ZCM7+P07437+P68363+Q9BQE3+Q6PEY2+Q13885+Q9BVA1+Q9BUF5); assay: Inhibition of tubulin polymerization in human HeLa cells assessed as microtubule disruption at 2.5 to 5 uM after 24 hrs by immunofluorescence microscopy relative to untreated control; format: cell-based
How it was run: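 HeLa cells exposed 24 h to 2.5 or 5.0 μM versus untreated; fixed in cold 4% formaldehyde 15 min, stained with anti-β-tubulin monoclonal (1:1000) and Alexa secondary (1:2000), DAPI counterstain; imaged by confocal microscopy at 20×.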

[21] = tested on: HeLa; assay: Cell cycle arrest in human HeLa cells assessed as accumulation at G2/M phase after 24 hrs by propidium iodide staining-based flow cytometry; format: functional
How it was run: (§2)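 HeLa cells in exponential growth (2.5 × 10^5) treated 24 h at various concentrations; ethanol-fixed (70%, ice-cold), lysed with RNase A/0.1% Triton X-100, PI-stained; DNA content by flow cytometry, phase percentages from DNA histograms.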

[22] = tested on: HeLa; assay: Cell cycle arrest in human HeLa cells assessed as reduction in S phase after 24 hrs by propidium iodide staining-based flow cytometry; format: functional; how it was run: as §2
[23] = tested on: HeLa; assay: Induction of apoptosis in human HeLa cells at 0.62 to 5 uM after 24 to 48 hrs by Annexin V/FITC staining-based flow cytometry; format: functional, cell-based
How it was run: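 HeLa cells treated 24 or 48 h at indicated concentrations, then stained with annexin-V-FITC plus PI; flow cytometry with 488 nm excitation, 525 and 585 nm emission; live, early/late apoptotic and necrotic populations distinguished; means of three independent experiments.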

[24] = tested on: HeLa; assay: Induction of apoptosis in human HeLa cells assessed as caspase activation at 2.5 uM after 48 hrs in presence of pan-caspase inhibitor z-VAD.fmk; format: functional, cell-based
How it was run: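 HeLa cells given 2.5 μM compound for 48 h with or without 100 μM z-VAD.fmk pan-caspase inhibitor; viability measured; means ± SEM of three independent experiments, Student's t-test.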

[25] = tested on: HeLa; assay: Induction of apoptosis in human HeLa cells assessed as reduction in Bcl-2 protein expression at 1 to 2.5 uM by Western blotting analysis; format: functional, cell-based; details: TDE = time-dependent effect
How it was run: (§3)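 HeLa cells treated at indicated concentrations and times; washed in cold PBS, lysed 30 min at 0 °C, cleared at 15 000 × g; 20 μg protein resolved on 7.5–15% gradient SDS-PAGE, blotted to PVDF, primary antibodies 2 h room temperature, peroxidase secondary 60 min, ECL detection; β-actin reprobe for loading.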

[26] = tested on: HeLa; assay: Induction of apoptosis in human HeLa cells assessed as caspase-3 activation after 24 to 48 hrs by Western blotting analysis; format: functional, cell-based; how it was run: as §3
[27] = tested on: HeLa; assay: Induction of apoptosis in human HeLa cells assessed as caspase-3 activation at 1 to 2.5 uM by Western blotting analysis; format: functional, cell-based; details: TDE = time-dependent effect; how it was run: as §3
[28] = tested on: HeLa; assay: Induction of apoptosis in human HeLa cells assessed as PARP cleavage after 24 to 48 hrs by Western blotting analysis; format: functional, cell-based; how it was run: as §3
[29] = tested on: HeLa; assay: Induction of apoptosis in human HeLa cells assessed as PARP cleavage at 1 to 2.5 uM by Western blotting analysis; format: functional, cell-based; details: TDE = time-dependent effect; how it was run: as §3
[30] = tested on: HeLa; assay: Induction of apoptosis in human HeLa cells assessed as caspase-9 activation at 1 to 2.5 uM after 24 to 48 hrs by Western blotting analysis; format: functional, cell-based; how it was run: as §3
[31] = tested on: HeLa; assay: Induction of apoptosis in human HeLa cells assessed as caspase-8 activation at 1 to 2.5 uM after 24 to 48 hrs by Western blotting analysis; format: functional, cell-based; how it was run: as §3
[32] = tested on: HeLa; assay: Induction of apoptosis in human HeLa cells assessed as reduction in Bcl-2 protein expression at 1 to 2.5 uM after 48 hrs by Western blotting analysis; format: functional, cell-based; how it was run: as §3
[33] = tested on: HeLa; assay: Induction of apoptosis in human HeLa cells assessed as reduction in Mcl-1 protein expression at 2.5 uM after 48 hrs by Western blotting analysis; format: functional, cell-based; how it was run: as §3
[34] = tested on: HeLa; assay: Induction of DNA damage in human HeLa cells assessed as increase in gammaH2A.X protein expression at 1 to 2.5 uM after 48 hrs by Western blotting analysis; format: functional, cell-based
[35] = tested on: HeLa; assay: Induction of apoptosis in human HeLa cells assessed as GSH depletion after 24 hrs by CMFDA staining-based flow cytometry; format: functional, cell-based
How it was run: (§4)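 HeLa cells treated 24 h with compound, alone or with 100 μM NAC; harvested and loaded with 5 μM CMFDA, 30 min at 37 °C; intracellular GSH read as CMFDA fluorescence by flow cytometry; means ± SEM.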

[36] = tested on: HeLa; assay: Induction of apoptosis in human HeLa cells assessed as GSH depletion at 1 to 2.5 uM after 24 hrs by CMFDA staining-based flow cytometry in presence of N-acetylcysteine; format: functional, cell-based; how it was run: as §4
[37] = tested on: L1210; assay: Cytotoxicity against mouse L1210 cells; format: functional, cell-based

With `C=C(Br)C(=O)Nc1cccc(/C=C/C(=O)Nc2ccc(N3CCOCC3)cc2)c1` the IC50 [1] was 430 nM, the IC50 [2] was 1600 nM and the IC50 [3] was 510 nM. It also gave an IC50 [4] of 610 nM, an IC50 [5] of 40 nM and an IC50 [6] of 57 nM. The IC50 [7] was 2600 nM, the IC50 [8] was 4000 nM and the IC50 [9] was 500 nM. It also gave a selectivity ratio [10] of 10, a selectivity ratio [11] of 10 and an IC50 [12] of 1050 nM. For the same compound, the IC50 [13] was 410 nM, the “Ratio IC50” value [14] was 2 and the “Ratio IC50” value [15] was 0.7. For the same compound, the inhibition [16] was “inactive”, the Activity [17] was “inactive” and the Activity [18] was “inactive”. For the same compound, the Activity [19] was “inactive”, the inhibition [20] was “inactive” and the Activity [21] was “Dose-dependent effect”. The Activity [22] was “Active”, the Activity [23] was “Active” and the Activity [24] was “inactive”. The Activity [25] was “tde”, the Activity [26] was “Dose-dependent effect” and the Activity [27] was “tde”. The Activity [28] was “Dose-dependent effect”, the Activity [29] was “tde” and the Activity [30] was “inactive”. For the same compound, the Activity [31] was “Active”, the Activity [32] was “Active” and the Activity [33] was “Active”. The Activity [34] was “Active”, the Activity [35] was “Dose-dependent effect” and the Activity [36] was “inactive”.

For `C=C(Br)C(=O)O`, the IC50 [37] was greater than 120000 nM.

Source: ChEMBL document CHEMBL3286242, “Design, synthesis and biological evaluation of arylcinnamide hybrid derivatives as novel anticancer agents” (Eur J Med Chem, 2014)
